From ChEMBL document CHEMBL1932999, “Increased susceptibility to resveratrol of Helicobacter pylori strains isolated from patients with gastric carcinoma” (2011)
In brackets after ≈: the same amount, converted by molar mass.

How the values were obtained:
Helicobacter pylori [1] = assay: Antibacterial activity against CagA-expressing Helicobacter pylori 17C7 isolated from gastric carcinoma patient after 48 hrs compound exposure followed by incubation on Columbia-blood agar plate for 3 to 5 days; type: functional
Outline: (§1)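 Compound dissolved in water with 4% DMSO, filter-sterilized, and serially twofold diluted in Brucella broth with 10% bovine fetal serum. Inoculum from 48 h microaerobic Brucella agar-BFS cultures, added at approximately 10^6 CFU/mL final. Broth incubated microaerobically at 37 °C for 24 or 48 h, then each dilution subcultured onto Columbia-blood agar. MBC is the lowest concentration with no growth on subculture. Triplicate; mean ± SD.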

Helicobacter pylori [2] = assay: Antibacterial activity against CagA-expressing Helicobacter pylori 18C7 isolated from gastric carcinoma patient after 48 hrs compound exposure followed by incubation on Columbia-blood agar plate for 3 to 5 days; type: functional; outline: as §1
Helicobacter pylori [3] = assay: Antibacterial activity against CagA-expressing Helicobacter pylori 3Cb isolated from gastric carcinoma patient after 48 hrs compound exposure followed by incubation on Columbia-blood agar plate for 3 to 5 days; type: functional; outline: as §1
Helicobacter pylori [4] = assay: Antibacterial activity against CagA-expressing Helicobacter pylori 2Ca isolated from gastric carcinoma patient after 48 hrs compound exposure followed by incubation on Columbia-blood agar plate for 3 to 5 days; type: functional; outline: as §1
Helicobacter pylori [5] = assay: Bactericidal activity against CagA-deficient Helicobacter pylori G21b isolated from chronic gastritis patient compound exposure followed by incubation on Columbia-blood agar plate for 3 to 5 days; type: functional, organism-based; conditions: TDE = time-dependent effect
Outline: (§2)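 Broth microdilution MBC against clinical H. pylori isolates (cagA by PCR; stocks kept frozen in Columbia broth with 20% glycerol). Compound dissolved in water with 4% DMSO, filter-sterilized, double diluted in Brucella broth with 10% fetal bovine serum. Inoculum about 10^6 CFU/mL from 48 h microaerobic Brucella agar-BFS cultures. Plates held microaerobically at 37 °C for 24 and 48 h. Each well was then spotted onto Columbia-blood agar for 3-5 days. MBC is the lowest concentration giving no regrowth. Triplicate, mean ± SD.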

Helicobacter pylori [6] = assay: Bactericidal activity against CagA-deficient Helicobacter pylori G104 isolated from chronic gastritis patient compound exposure followed by incubation on Columbia-blood agar plate for 3 to 5 days; type: functional, organism-based; conditions: TDE = time-dependent effect; outline: as §2
Helicobacter pylori [7] = assay: Bactericidal activity against CagA-deficient Helicobacter pylori NS23 isolated from chronic gastritis patient compound exposure followed by incubation on Columbia-blood agar plate for 3 to 5 days; type: functional, organism-based; conditions: TDE = time-dependent effect; outline: as §2
Helicobacter pylori [8] = assay: Bactericidal activity against CagA-deficient Helicobacter pylori G204 isolated from chronic gastritis patient compound exposure followed by incubation on Columbia-blood agar plate for 3 to 5 days; type: functional, organism-based; conditions: TDE = time-dependent effect; outline: as §2
Helicobacter pylori [9] = assay: Bactericidal activity against CagA-expressing Helicobacter pylori CCUG17874 isolated from chronic gastritis patient compound exposure followed by incubation on Columbia-blood agar plate for 3 to 5 days; type: functional, organism-based; conditions: TDE = time-dependent effect; outline: as §2
Helicobacter pylori [10] = assay: Bactericidal activity against CagA-expressing Helicobacter pylori MDO21 isolated from chronic gastritis patient compound exposure followed by incubation on Columbia-blood agar plate for 3 to 5 days; type: functional, organism-based; conditions: TDE = time-dependent effect; outline: as §2
Helicobacter pylori [11] = assay: Bactericidal activity against CagA-expressing Helicobacter pylori MD6 isolated from chronic gastritis patient compound exposure followed by incubation on Columbia-blood agar plate for 3 to 5 days; type: functional, organism-based; conditions: TDE = time-dependent effect; outline: as §2
Helicobacter pylori [12] = assay: Bactericidal activity against CagA-expressing Helicobacter pylori G27 isolated from chronic gastritis patient compound exposure followed by incubation on Columbia-blood agar plate for 3 to 5 days; type: functional; conditions: TDE = time-dependent effect; outline: as §2
Helicobacter pylori [13] = assay: Bactericidal activity against CagA-expressing Helicobacter pylori SI10 isolated from chronic gastritis patient compound exposure followed by incubation on Columbia-blood agar plate for 3 to 5 days; type: functional, organism-based; conditions: TDE = time-dependent effect; outline: as §2
Helicobacter pylori [14] = assay: Bactericidal activity against CagA-expressing Helicobacter pylori G20 isolated from chronic gastritis patient compound exposure followed by incubation on Columbia-blood agar plate for 3 to 5 days; type: functional, organism-based; conditions: TDE = time-dependent effect; outline: as §2
Helicobacter pylori [15] = assay: Antibacterial activity against CagA-deficient Helicobacter pylori Ba142 isolated from chronic gastritis patient after 48 hrs compound exposure followed by incubation on Columbia-blood agar plate for 3 to 5 days; type: functional; outline: as §1
Helicobacter pylori [16] = assay: Antibacterial activity against CagA-deficient Helicobacter pylori G12 isolated from chronic gastritis patient after 48 hrs compound exposure followed by incubation on Columbia-blood agar plate for 3 to 5 days; type: functional; outline: as §1
Helicobacter pylori [17] = assay: Antibacterial activity against CagA-deficient Helicobacter pylori G204 isolated from chronic gastritis patient after 48 hrs compound exposure followed by incubation on Columbia-blood agar plate for 3 to 5 days; type: functional; outline: as §1
Helicobacter pylori [18] = assay: Antibacterial activity against CagA-expressing Helicobacter pylori CCUG17874 isolated from chronic gastritis patient after 48 hrs compound exposure followed by incubation on Columbia-blood agar plate for 3 to 5 days; type: functional; outline: as §1
Helicobacter pylori [19] = assay: Antibacterial activity against CagA-expressing Helicobacter pylori 328 isolated from chronic gastritis patient after 48 hrs compound exposure followed by incubation on Columbia-blood agar plate for 3 to 5 days; type: functional; outline: as §1
Helicobacter pylori [20] = assay: Antibacterial activity against CagA-expressing Helicobacter pylori G27 isolated from chronic gastritis patient after 48 hrs compound exposure followed by incubation on Columbia-blood agar plate for 3 to 5 days; type: functional; outline: as §1
Helicobacter pylori [21] = assay: Antibacterial activity against CagA-expressing Helicobacter pylori Ma01 isolated from chronic gastritis patient after 48 hrs compound exposure followed by incubation on Columbia-blood agar plate for 3 to 5 days; type: functional; outline: as §1
Helicobacter pylori [22] = assay: Antibacterial activity against CagA-expressing Helicobacter pylori SI10 isolated from chronic gastritis patient after 48 hrs compound exposure followed by incubation on Columbia-blood agar plate for 3 to 5 days; type: functional; outline: as §2
Helicobacter pylori [23] = assay: Antibacterial activity against CagA-expressing Helicobacter pylori G20 isolated from chronic gastritis patient after 48 hrs compound exposure followed by incubation on Columbia-blood agar plate for 3 to 5 days; type: functional; outline: as §1
Helicobacter pylori [24] = assay: Antibacterial activity against CagA-expressing Helicobacter pylori 10K isolated from gastric carcinoma patient after 48 hrs compound exposure followed by incubation on Columbia-blood agar plate for 3 to 5 days; type: functional; outline: as §1
Helicobacter pylori [25] = assay: Antibacterial activity against CagA-deficient Helicobacter pylori G21b isolated from chronic gastritis patient after 24 hrs compound exposure followed by incubation on Columbia-blood agar plate for 3 to 5 days; type: functional; outline: as §1
Helicobacter pylori [26] = assay: Antibacterial activity against CagA-deficient Helicobacter pylori Ba142 isolated from chronic gastritis patient after 24 hrs compound exposure followed by incubation on Columbia-blood agar plate for 3 to 5 days; type: functional; outline: as §1
Helicobacter pylori [27] = assay: Antibacterial activity against CagA-deficient Helicobacter pylori NS23 isolated from chronic gastritis patient after 24 hrs compound exposure followed by incubation on Columbia-blood agar plate for 3 to 5 days; type: functional; outline: as §1
Helicobacter pylori [28] = assay: Antibacterial activity against CagA-deficient Helicobacter pylori G12 isolated from chronic gastritis patient after 24 hrs compound exposure followed by incubation on Columbia-blood agar plate for 3 to 5 days; type: functional; outline: as §1
Helicobacter pylori [29] = assay: Antibacterial activity against CagA-expressing Helicobacter pylori CCUG17874 isolated from chronic gastritis patient after 24 hrs compound exposure followed by incubation on Columbia-blood agar plate for 3 to 5 days; type: functional; outline: as §1
Helicobacter pylori [30] = assay: Antibacterial activity against CagA-expressing Helicobacter pylori G27 isolated from chronic gastritis patient after 24 hrs compound exposure followed by incubation on Columbia-blood agar plate for 3 to 5 days; type: functional; outline: as §1
Helicobacter pylori [31] = assay: Antibacterial activity against CagA-expressing Helicobacter pylori G39 isolated from chronic gastritis patient after 24 hrs compound exposure followed by incubation on Columbia-blood agar plate for 3 to 5 days; type: functional; outline: as §1
Helicobacter pylori [32] = assay: Antibacterial activity against CagA-expressing Helicobacter pylori G20 isolated from chronic gastritis patient after 24 hrs compound exposure followed by incubation on Columbia-blood agar plate for 3 to 5 days; type: functional; outline: as §1
Helicobacter pylori [33] = assay: Antibacterial activity against CagA-expressing Helicobacter pylori 10K isolated from gastric carcinoma patient after 24 hrs compound exposure followed by incubation on Columbia-blood agar plate for 3 to 5 days; type: functional; outline: as §1

`Oc1ccc(/C=C/c2cc(O)cc(O)c2)cc1` [RESVERATROL] was tested, and the MBC (Helicobacter pylori [1]) was 37 µg/mL (≈ 162 µM), the MBC (Helicobacter pylori [2]) was 37 µg/mL (≈ 162 µM) and the MBC (Helicobacter pylori [3]) was 40 µg/mL (≈ 175 µM). The MBC (Helicobacter pylori [4]) was 160 µg/mL (≈ 701 µM), the Activity (Helicobacter pylori [5]) was “tde” and the Activity (Helicobacter pylori [6]) was “tde”. For the same compound, the Activity (Helicobacter pylori [7]) was “tde”, the Activity (Helicobacter pylori [8]) was “tde” and the Activity (Helicobacter pylori [9]) was “tde”. The Activity (Helicobacter pylori [10]) was “tde”, the Activity (Helicobacter pylori [11]) was “tde” and the Activity (Helicobacter pylori [12]) was “tde”. For the same compound, the Activity (Helicobacter pylori [13]) was “tde”, the Activity (Helicobacter pylori [14]) was “tde” and the MBC (Helicobacter pylori [15]) was 295 µg/mL (≈ 1290 µM). The MBC (Helicobacter pylori [16]) was 324 µg/mL (≈ 1420 µM), the MBC (Helicobacter pylori [17]) was 648 µg/mL (≈ 2840 µM) and the MBC (Helicobacter pylori [18]) was 295 µg/mL (≈ 1290 µM). The MBC (Helicobacter pylori [19]) was 295 µg/mL (≈ 1290 µM), the MBC (Helicobacter pylori [20]) was 295 µg/mL (≈ 1290 µM) and the MBC (Helicobacter pylori [21]) was 589 µg/mL (≈ 2580 µM). For the same compound, the MBC (Helicobacter pylori [22]) was 295 µg/mL (≈ 1290 µM), the MBC (Helicobacter pylori [23]) was 640 µg/mL (≈ 2800 µM) and the MBC (Helicobacter pylori [24]) was 74 µg/mL (≈ 324 µM). For the same compound, the MBC (Helicobacter pylori [25]) was 295 µg/mL (≈ 1290 µM), the MBC (Helicobacter pylori [26]) was 295 µg/mL (≈ 1290 µM) and the MBC (Helicobacter pylori [27]) was 147 µg/mL (≈ 644 µM). For the same compound, the MBC (Helicobacter pylori [28]) was 648 µg/mL (≈ 2840 µM), the MBC (Helicobacter pylori [29]) was 589 µg/mL (≈ 2580 µM) and the MBC (Helicobacter pylori [30]) was 295 µg/mL (≈ 1290 µM). For the same compound, the MBC (Helicobacter pylori [31]) was 640 µg/mL (≈ 2800 µM), the MBC (Helicobacter pylori [32]) was 1280 µg/mL (≈ 5610 µM) and the MBC (Helicobacter pylori [33]) was 74 µg/mL (≈ 324 µM).
